Results taken from ChEMBL document CHEMBL3425440, “ent-Kaurane Diterpenoids from Chinese Liverworts and Their Antitumor Activities through Michael Addition As Detected in Situ by a Fluorescence Probe” (J Med Chem, 2015).

Assays:
LoVo = experiment: Cytotoxicity against human LoVo cells assessed as cell viability after 24 hrs by MTT assay; assay type: functional, cell-based
Procedure, shortened: (§1)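 Cells grown to about 50−70% confluence at 37 °C, 5% CO2, then exposed to compounds 24 h (DMSO vehicle control, cisplatin positive control). MTT (5 mg/mL stock) added for 4 h, formazan dissolved in DMSO, absorbance read at 570 nm. IC50 derived from percent viability; at least three independent experiments, mean ± SD.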

MDA-MB-231 = experiment: Cytotoxicity against human MDA-MB-231 cells assessed as cell viability after 24 hrs by MTT assay; assay type: functional, cell-based; conditions: MDA-MB-231, 24 h; procedure, shortened: as §1
[1] = Cytotoxicity against human PC3 cells assessed as cell viability after 24 hrs by MTT assay; assay type: functional, cell-based; conditions: PC-3, 24 h; procedure, shortened: as §1
[2] = Cytotoxicity against human SH-SY5Y cells assessed as cell viability after 24 hrs by MTT assay; assay type: functional, cell-based; procedure, shortened: as §1
[3] = Cytotoxicity against human SKOV3 cells assessed as cell viability after 24 hrs by MTT assay; assay type: functional, cell-based; conditions: SK-OV-3, 24 h; procedure, shortened: as §1
NCI-H1299 = experiment: Cytotoxicity against human NCI-H1299 cells assessed as cell viability after 24 hrs by MTT assay; assay type: functional, cell-based; conditions: NCI-H1299, 24 h; procedure, shortened: as §1
[4] = Cytotoxicity against human RWPE1 cells assessed as cell viability after 24 hrs by MTT assay; assay type: cell-based; conditions: RWPE-1, 24 h; procedure, shortened: as §1
LNCaP = experiment: Cytotoxicity against human LNCAP cells assessed as cell viability after 24 hrs by MTT assay; assay type: functional, cell-based; procedure, shortened: as §1
[5] = Cytotoxicity against human HL60 cells assessed as cell viability after 24 hrs by MTT assay; assay type: functional, cell-based; conditions: HL-60, 24 h; procedure, shortened: as §1
K562 = experiment: Cytotoxicity against human K562 cells assessed as cell viability after 24 hrs by MTT assay; assay type: functional, cell-based; conditions: K562, 24 h; procedure, shortened: as §1
[6] = Cytotoxicity against human A172 cells assessed as cell viability after 24 hrs by MTT assay; assay type: functional, cell-based; conditions: A 172, 24 h; procedure, shortened: as §1
DU-145 = experiment: Cytotoxicity against human DU145 cells assessed as cell viability after 24 hrs by MTT assay; assay type: functional, cell-based; conditions: DU-145, 24 h; procedure, shortened: as §1
[7] = Cytotoxicity against human T24 cells assessed as cell viability after 24 hrs by MTT assay; assay type: functional, cell-based; conditions: T-24, 24 h; procedure, shortened: as §1
[8] = Cytotoxicity against human Saos2 cells assessed as cell viability after 24 hrs by MTT assay; assay type: functional, cell-based; conditions: SAOS-2, 24 h; procedure, shortened: as §1

SMILES | IC50 (LoVo) [µM] | IC50 (MDA-MB-231) [µM] | IC50 [1] [µM] | IC50 [2] [µM] | IC50 [3] [µM] | IC50 (NCI-H1299) [µM] | IC50 [4] [µM] | IC50 (LNCaP) [µM] | IC50 [5] [µM] | IC50 (K562) [µM] | IC50 [6] [µM] | IC50 (DU-145) [µM] | IC50 [7] [µM] | IC50 [8] [µM]
C[C@H]1C(=O)[C@@]23CC[C@@H]4[C@@](C)(CO)CCC[C@@]4(C)C2=CC[C@]1(O)C3 | > 50 | > 50 | > 50 | > 50 | > 50 | > 50 | > 50 | > 50 | > 50 | > 50 | > 50 | > 50 | > 50 | > 50
C=C1[C@@H]2CC[C@@H]3[C@@](CC[C@@H]4C(C)(C)CC[C@H](O)[C@]43C)(C2)[C@@H]1O | > 50 | > 50 | > 50 | > 50 | > 50 | > 50 | > 50 | > 50 | > 50 | > 50 | > 50 | > 50 | > 50 | > 50
C=C1[C@@H](O)[C@@]23CC[C@@H]4C(C)(C)CCC[C@@]4(C)[C@@H]2CC[C@@H]1[C@H]3O | > 50 | > 50 | > 50 | > 50 | > 50 | > 50 | > 50 | > 50 | > 50 | > 50 | > 50 | > 50 | > 50 | > 50
C=C1C(=O)[C@@]23CC[C@@H]4[C@@](C)(CO)CCC[C@@]4(C)C2=CC[C@@H]1C3 | 11.2 | 32 | 21.5 | 9.8 | 22.3 | 14.5 | 39.3 | 16.3 | 4.7 | 13.8 | 20.3 | 31 | 17.7 | 14
C=C1C(=O)[C@@]23CC[C@@H]4[C@](C)(CO)CCC[C@@]4(C)C2=CC[C@]1(O)C3 | 18.4 | 15.5 | 6.6 | 4.9 | 11.3 | 19 | 13.2 | 12.8 | 6.7 | 10.4 | 13 | 8.3 | 13.2 | 15.8
